Reference: PubChem BioAssay AID602414 (Southern Research Specialized Biocontainment Screening …, 2012)
Values joined by “and” are separate entries in the source; they are usually repeats but may differ in a detail not shown here. Equal values may be shown once. Active and inactive are the calls of the source.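 The calls were made as follows: active = viability under 80% at some tested dose in each replicate, a sign of cell toxicity; inconclusive = meets the active limit in only one replicate; inactive = the rest.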

System: not listed separately
Test: cytotoxicity in bladder 5637 cells, dose response, cytotoxicity control for bacterial capsule biogenesis inhibitor project, cell-based, set 5 (AID 602414)
Conditions: Bladder 5637 cells viability, CellTiter-Glo, 72 h; at 150 µM (top of the series)
Summary of the method: (§1)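 Material: bladder carcinoma 5637 cells; schedule: 72 h exposure; detection: CellTiter-Glo luminescence; evaluation: percent viability versus mean cell-only control, CC50 from curve fit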

With O=C(Nc1nc2ccc(Br)cc2s1)c1cc(Br)c(Br)s1 the viability was 110% (inactive).

Same assay, conditions: Bladder 5637 cells viability, CellTiter-Glo, 72 h; at 300 µM (top of the series)

With O=C(Nc1ccc2ncsc2c1)c1ccncc1 the viability was 119% (inactive).

System: Bladder 5637 cells viability, CellTiter-Glo, 72 h
Test: as above
Conditions: not given
Summary of the method: as §1

O=C(O)c1sc(-c2ccc(C(F)(F)F)cc2)cc1NC(=O)c1c(F)cccc1F and O=C(O)c1sc(-c2ccc(OC(F)(F)F)cc2)cc1NC(=O)c1c(F)cccc1F are within 1.5-fold of each other in CC50: 44.8 µM for the first, 51 µM for the second.

O=C(Nc1cc(-c2ccc(OCC(F)(F)F)cc2)sc1C(=O)O)c1ccc(Br)o1 and O=C(Nc1cc(-c2ccc(OCCC(F)(F)F)cc2)sc1C(=O)O)c1ccc(Br)o1 are within 1.5-fold of each other in CC50: 50 µM for the first, 41.7 µM for the second.

CCOc1ccc(-c2cc(NC(=O)c3ccc(Br)o3)c(C(=O)O)s2)cc1 and COc1ccc(-c2cc(NC(=O)c3ccc(Br)o3)c(C(=O)O)s2)cc1 are within 1.5-fold of each other in CC50: 58.4 µM for the first, 50.5 µM for the second.

CCOc1ccc(-c2cc(NC(=O)c3ccc(OC)c(OC)c3)c(C(=O)O)s2)cc1 and CCOc1ccc(-c2cc(NC(=O)c3cccc(Cl)c3)c(C(=O)O)s2)cc1 are within 1.5-fold of each other in CC50: 61.8 µM for the first, 43.6 µM for the second.

CCCc1ccc(-c2cc(NC(=O)c3ccc(Br)o3)c(C(=O)O)s2)cc1 and Cc1ccc(-c2cc(NC(=O)c3ccc(Br)o3)c(C(=O)O)s2)cc1 are within 1.5-fold of each other in CC50: 46.4 µM for the first, 50.7 µM for the second.

O=C(Nc1cc(-c2ccc(OCCCC(F)(F)F)cc2)sc1C(=O)O)c1ccc(Br)o1 and CCCCOc1ccc(-c2cc(NC(=O)c3ccc(Br)o3)c(C(=O)O)s2)cc1 are within 1.5-fold of each other in CC50: 38.7 µM for the first, 43.4 µM for the second.

First: CC(C)(C)c1ccc(-c2cc(NC(=O)c3cccc(F)c3)c(C(=O)O)s2)cc1
Second: Cc1ccc(-c2cc(NC(=O)c3cccc(F)c3)c(C(=O)O)s2)cc1
The CC50 of the first is 2.1-fold lower: 21.1 µM for the first, 43.9 µM for the second.

First: O=C(Nc1ncccc1O)c1ccc2ncsc2c1
Second: O=C(Nc1ccnc(Cl)c1)c1ccc2ncsc2c1
The CC50 of the first is 4.1-fold higher: 159 µM for the first, 38.8 µM for the second.

Compared with [N-]=[N+]=NCCOc1ccc(-c2cc(NC(=O)c3c(F)cccc3F)c(C(=O)O)s2)cc1, CCCCOc1ccc(-c2cc(NC(=O)c3c(F)cccc3F)c(C(=O)O)s2)cc1 is 6.4-fold lower in CC50: 273 µM for the first, 42.6 µM for the second.

Compared with O=C(O)c1sc(-c2ccc(OCC(F)(F)F)cc2)cc1NC(=O)c1c(F)cc(F)cc1F, O=C(O)c1sc(-c2ccc(OCCC(F)(F)F)cc2)cc1NC(=O)c1c(F)cc(F)cc1F is 2.5-fold lower in CC50: 161 µM for the first, 63.6 µM for the second.

Cc1ccc(-c2cc(NC(=O)c3c(F)cccc3F)c(C(=O)O)s2)cc1 and COc1ccc(-c2cc(NC(=O)c3c(F)cccc3F)c(C(=O)O)s2)cc1 are within 1.5-fold of each other in CC50: 57.3 µM for the first, 53.3 µM for the second.

O=C(Nc1cc(-c2ccccc2)sc1C(=O)O)c1cccc(Cl)c1 and O=C(Nc1cc(-c2ccccc2)sc1C(=O)O)c1cccs1 are within 1.5-fold of each other in CC50: 35 µM for the first, 34.7 µM for the second.

First: O=C(O)c1sc(-c2ccc(OCCCC(F)(F)F)cc2)cc1NC(=O)c1c(F)cccc1F
Second: O=C(O)c1sc(-c2ccc(OCCC(F)(F)F)cc2)cc1NC(=O)c1c(F)cccc1F
The CC50 of the first is 3.5-fold higher: 241 µM for the first, 68.4 µM for the second.

Going from O=C(Nc1cc(-c2ccc(C(F)(F)F)cc2)sc1C(=O)O)c1cc2ccccc2o1 to O=C(Nc1cc(-c2ccc(OC(F)(F)F)cc2)sc1C(=O)O)c1cc2ccccc2o1, the CC50 falls from 72.1 µM to 40.6 µM (1.8-fold).

Compared with O=C(Nc1cc(-c2ccccc2)sc1C(=O)O)c1ccc2c(c1)OCCO2, O=C(Nc1cc(-c2ccccc2)sc1C(=O)O)c1ccc(Br)o1 is 2.3-fold lower in CC50: 121 µM for the first, 53.3 µM for the second.

O=C(Nc1cc(-c2ccc(OC(F)(F)F)cc2)sc1C(=O)O)c1cccc(F)c1 and O=C(Nc1cc(-c2ccc(C(F)(F)F)cc2)sc1C(=O)O)c1cccc(F)c1 are within 1.5-fold of each other in CC50: 52.1 µM for the first, 35.1 µM for the second.

Compared with CC(C)(C)c1ccc(-c2cc(NC(=O)c3ccc(Br)s3)c(C(=O)O)s2)cc1, Cc1ccc(-c2cc(NC(=O)c3ccc(Br)s3)c(C(=O)O)s2)cc1 is 3.2-fold higher in CC50: 20.5 µM for the first, 66 µM for the second.

COc1ccc(-c2cc(NC(=O)c3cc4ccccc4o3)c(C(=O)O)s2)cc1 and CCOc1ccc(-c2cc(NC(=O)c3cc4ccccc4o3)c(C(=O)O)s2)cc1 are within 1.5-fold of each other in CC50: 284 µM for the first, 193 µM for the second.

Compared with COc1ccc2nc(NC(=O)c3cccs3)sc2c1, COc1ccc2nc(NC(=O)c3ccco3)sc2c1 is 2.3-fold higher in CC50: 29.3 µM for the first, 66.7 µM for the second.

O=C(Nc1cc(-c2ccc(C(F)(F)F)cc2)sc1C(=O)O)c1ccc(Br)o1 and O=C(Nc1cc(-c2ccc(OC(F)(F)F)cc2)sc1C(=O)O)c1ccc(Br)o1 are within 1.5-fold of each other in CC50: 47.5 µM for the first, 33.6 µM for the second.

CC(C)(C)c1ccc(-c2cc(NC(=O)c3c(F)cccc3F)c(C(=O)O)s2)cc1 and CC(C)c1ccc(-c2cc(NC(=O)c3c(F)cccc3F)c(C(=O)O)s2)cc1 are within 1.5-fold of each other in CC50: 35.1 µM for the first, 32.4 µM for the second.

O=C(Nc1cc(-c2ccc(C(F)(F)F)cc2)sc1C(=O)O)c1ccc(Br)s1 and O=C(O)c1sc(-c2ccc(C(F)(F)F)cc2)cc1NS(=O)(=O)c1ccc(Br)s1 are within 1.5-fold of each other in CC50: 38.5 µM for the first, 45.2 µM for the second.

CCCc1ccc(-c2cc(NC(=O)c3c(F)cc(F)cc3F)c(C(=O)O)s2)cc1 and CCCOc1ccc(-c2cc(NC(=O)c3c(F)cc(F)cc3F)c(C(=O)O)s2)cc1 are within 1.5-fold of each other in CC50: 69.9 µM for the first, 85.6 µM for the second.

CCCCOc1ccc(-c2cc(NC(=O)c3c(F)cc(F)cc3F)c(C(=O)O)s2)cc1 and CCOc1ccc(-c2cc(NC(=O)c3c(F)cc(F)cc3F)c(C(=O)O)s2)cc1 are within 1.5-fold of each other in CC50: 56.2 µM for the first, 76.6 µM for the second.

Going from O=C(Nc1ccncc1F)c1ccc2ncsc2c1 to O=C(Nc1ccnc(F)c1)c1ccc2ncsc2c1, the CC50 falls from 229 µM to 119 µM (1.9-fold).

Going from O=S(=O)(Nc1nc2ccc(OC(F)(F)F)cc2s1)c1ccc(Br)s1 to O=S(=O)(Nc1nc2ccc(F)cc2s1)c1ccc(Br)s1, the CC50 rises from 65.9 µM to 135 µM (2-fold).

Compared with CN(C(=O)c1ccc2ncsc2c1)c1ccccc1, O=C(Nc1ccnc(Br)c1)c1ccc2ncsc2c1 is 2-fold lower in CC50: 267 µM for the first, 136 µM for the second.

Going from COc1cccc2sc(NCc3ccc(Br)s3)nc12 to COc1cccc2sc(NC(=O)c3ccc(Br)s3)nc12, the CC50 falls from 165 µM to 24.4 µM (6.8-fold).

CCCc1ccc(-c2cc(NC(=O)c3c(F)cccc3F)c(C(=O)O)s2)cc1 and O=C(O)c1sc(-c2ccc(OCC(F)(F)F)cc2)cc1NC(=O)c1c(F)cccc1F are within 1.5-fold of each other in CC50: 54.9 µM for the first, 75.2 µM for the second.

Going from CCOc1ccc2nc(NC(=O)c3ccc(Br)s3)sc2c1 to CCOc1ccc(-c2cc(NC(=O)c3ccc(Br)s3)c(C(=O)O)s2)cc1, the CC50 falls from 91.2 µM to 49.7 µM (1.8-fold).

Compared with O=C(ONc1ccc(N=NC(=O)c2ccccc2O)cc1)c1ccccc1, O=C(NCc1cc([N+](=O)[O-])ccc1O)c1cccnc1Sc1ccccc1Cl is 4.1-fold higher in CC50: 12.8 µM for the first, 51.9 µM for the second.

First: CC(C)c1ccc(-c2cc(NC(=O)c3cc4ccccc4o3)c(C(=O)O)s2)cc1
Second: Cc1ccc(-c2cc(NC(=O)c3cc4ccccc4o3)c(C(=O)O)s2)cc1
The CC50 of the first is 2-fold lower: 47.2 µM for the first, 94.6 µM for the second.

First: CC(C)c1ccc(-c2cc(NC(=O)c3ccc(Br)s3)c(C(=O)O)s2)cc1
Second: CC(C)c1ccc(-c2cc(NC(=O)c3ccc(Br)o3)c(C(=O)O)s2)cc1
The CC50 of the first is 1.5-fold lower: 33.1 µM for the first, 50.4 µM for the second.

O=C(O)c1sc(-c2ccc(OCCCC(F)(F)F)cc2)cc1NC(=O)c1c(F)cc(F)cc1F and CCOc1ccc(-c2cc(NC(=O)c3c(F)cccc3C(F)(F)F)c(C(=O)O)s2)cc1 are within 1.5-fold of each other in CC50: 54.7 µM for the first, 62 µM for the second.

COc1ccc(-c2cc(NC(=O)c3cccc(F)c3)c(C(=O)O)s2)cc1 and CCOc1ccc(-c2cc(NC(=O)c3cccc(F)c3)c(C(=O)O)s2)cc1 are within 1.5-fold of each other in CC50: 44.8 µM for the first, 55.6 µM for the second.

CC(C)c1ccc(-c2cc(NC(=O)c3cccc(F)c3)c(C(=O)O)s2)cc1 and CC(C)(C)c1ccc(-c2cc(NC(=O)c3cc4ccccc4o3)c(C(=O)O)s2)cc1 are within 1.5-fold of each other in CC50: 37.5 µM for the first, 34.5 µM for the second.

CCCCOc1ccc(-c2cc(NC(=O)c3cc(Br)c(Br)o3)c(C(=O)O)s2)cc1 and CCCc1ccc(-c2cc(NC(=O)c3cc(Br)c(Br)o3)c(C(=O)O)s2)cc1 are within 1.5-fold of each other in CC50: 31.7 µM for the first, 41 µM for the second.

For Cc1ccc(-c2cc(NS(=O)(=O)c3ccc(Br)s3)cs2)cc1, the CC50 was 94 µM.

With CCOc1ccc(-c2cc(NC(=O)c3c(F)cccc3F)c(C(=O)O)s2)cc1 the CC50 was 42.1 µM and 51.6 µM.
With O=C(Nc1cc(-c2ccc(OCCCC(F)(F)F)cc2)sc1C(=O)O)c1cc(Br)c(Br)o1 the CC50 was 26.6 µM and 251 µM.
With O=C(Nc1ccncc1)c1ccc2ncsc2c1 the CC50 was 178 µM and 244 µM.
